We go through four compounds from PMC3119342 (Chemistry & biology, 2011).

One assay deals with T1, mouse brain KIAA1363 (Mus musculus, UniProt Q8BLF1).
T1 sequence (Q8BLF1 1-408): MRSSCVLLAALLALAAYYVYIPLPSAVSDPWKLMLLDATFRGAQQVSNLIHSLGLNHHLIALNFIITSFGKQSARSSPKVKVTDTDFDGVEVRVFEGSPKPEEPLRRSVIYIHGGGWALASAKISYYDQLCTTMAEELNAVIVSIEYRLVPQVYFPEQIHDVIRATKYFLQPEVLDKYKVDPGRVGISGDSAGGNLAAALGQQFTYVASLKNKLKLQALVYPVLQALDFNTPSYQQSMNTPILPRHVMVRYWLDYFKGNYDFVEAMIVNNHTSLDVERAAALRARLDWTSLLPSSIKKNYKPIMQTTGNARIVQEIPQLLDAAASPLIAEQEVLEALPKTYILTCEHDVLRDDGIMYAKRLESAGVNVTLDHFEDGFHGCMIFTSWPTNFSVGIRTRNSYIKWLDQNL
Briefly: Gel-based competitive ABPP. It is filed as biochemical. The conditions noted are these: read-out: IC50 for KIAA1363, mouse brain proteome.

Another assay addresses AChE (Mus musculus, UniProt P21836). The conditions noted are these: mouse brain proteome; for IC50: read-out: IC50 for AChE, substrate acetylthiocholine.
A further assay addresses T2, FAAH (Mus musculus, UniProt O08914).
T2 sequence (O08914 1-579): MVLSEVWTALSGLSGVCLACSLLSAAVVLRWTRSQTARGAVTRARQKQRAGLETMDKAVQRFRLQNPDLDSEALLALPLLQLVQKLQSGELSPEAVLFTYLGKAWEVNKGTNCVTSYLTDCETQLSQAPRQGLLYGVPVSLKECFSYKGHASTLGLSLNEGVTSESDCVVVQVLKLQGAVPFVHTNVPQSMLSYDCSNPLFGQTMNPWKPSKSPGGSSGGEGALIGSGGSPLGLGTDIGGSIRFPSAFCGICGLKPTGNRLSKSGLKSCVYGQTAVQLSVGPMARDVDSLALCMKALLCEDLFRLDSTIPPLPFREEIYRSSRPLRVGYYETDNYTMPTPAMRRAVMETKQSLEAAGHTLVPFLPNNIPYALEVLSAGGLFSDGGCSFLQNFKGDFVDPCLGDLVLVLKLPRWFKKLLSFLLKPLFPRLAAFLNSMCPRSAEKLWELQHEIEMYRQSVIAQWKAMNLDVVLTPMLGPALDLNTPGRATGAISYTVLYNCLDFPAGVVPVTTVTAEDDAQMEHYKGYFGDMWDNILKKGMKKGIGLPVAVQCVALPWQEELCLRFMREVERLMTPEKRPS
Briefly: Competitive ABPP of FAAH in mouse brain proteome. The assay is classed as biochemical. To be noted: gel-based competitive ABPP of a mouse brain proteome.

A further assay deals with T3, HSL (Mus musculus, UniProt P54310).
T3 sequence (P54310 1-759): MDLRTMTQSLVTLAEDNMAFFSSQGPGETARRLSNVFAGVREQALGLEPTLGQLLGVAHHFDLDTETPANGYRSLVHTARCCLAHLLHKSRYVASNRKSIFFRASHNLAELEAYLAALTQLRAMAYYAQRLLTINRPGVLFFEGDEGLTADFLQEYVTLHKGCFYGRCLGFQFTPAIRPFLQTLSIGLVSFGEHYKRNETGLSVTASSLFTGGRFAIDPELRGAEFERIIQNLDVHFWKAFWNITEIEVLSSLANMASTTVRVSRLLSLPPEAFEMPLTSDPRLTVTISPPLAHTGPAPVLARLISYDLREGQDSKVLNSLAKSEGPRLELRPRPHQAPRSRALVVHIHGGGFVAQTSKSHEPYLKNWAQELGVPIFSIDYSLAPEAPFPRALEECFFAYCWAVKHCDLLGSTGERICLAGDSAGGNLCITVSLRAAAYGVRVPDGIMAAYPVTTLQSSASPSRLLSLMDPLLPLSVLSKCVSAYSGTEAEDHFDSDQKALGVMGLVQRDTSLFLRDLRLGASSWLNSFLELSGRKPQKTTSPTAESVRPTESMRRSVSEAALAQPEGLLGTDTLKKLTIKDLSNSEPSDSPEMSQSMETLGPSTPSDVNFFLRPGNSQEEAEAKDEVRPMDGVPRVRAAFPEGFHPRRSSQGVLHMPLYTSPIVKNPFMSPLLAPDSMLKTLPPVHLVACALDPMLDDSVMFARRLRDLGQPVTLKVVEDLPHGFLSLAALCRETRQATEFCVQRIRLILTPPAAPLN
Briefly: Competitive ABPP in rosiglitazone-differentiated 3T3-10T1/2 adipocyte proteome. The assay is classed as biochemical.

Assay [1] deals with PC3 cells. Briefly: Serum-free cell survival assay. It is filed as cell-based, human. The conditions noted are these: prostate cancer (PC3) cells; JW480 1 μM, 48 h in situ.
A further assay relates to MAGE lipids. Description: Lipid measurements. The assay is classed as cell-based, human. The conditions noted are these: for MAGE lipids: prostate cancer cells (Figure S4); for MAGE lipid levels: 1 μM, 48 hr.
Assay [2] deals with PC3 cells. Briefly: Cell migration assay. The conditions noted are these: prostate cancer (PC3) cells; JW480 1 μM, 48 h in situ. It is filed as cell-based, human.
The subject of assay [3] is PC3 cells. Briefly: Invasion assay. The conditions noted are these: prostate cancer (PC3) cells; JW480 1 μM, 48 h in situ. It is filed as cell-based, human.
Assay [4] concerns the target serine hydrolase activities detected in the brain proteome (Mus musculus, UniProt P21836). To be noted: brain proteome of treated mice (Figure 4C).
Another assay has as its target T4, brain KIAA1363 (Mus musculus, UniProt Q8BLF1).
T4 sequence (Q8BLF1 1-408): T1 sequence (Q8BLF1 1-408)
Description: Competitive ABPP of brain proteomes from inhibitor-treated mice. It is filed as in vivo. To be noted: for inhibition of brain KIAA1363: 4 hr.

Assay [5] addresses T5, KIAA1363 (Homo sapiens, UniProt Q6PIU2).
T5 sequence (Q6PIU2 1-408): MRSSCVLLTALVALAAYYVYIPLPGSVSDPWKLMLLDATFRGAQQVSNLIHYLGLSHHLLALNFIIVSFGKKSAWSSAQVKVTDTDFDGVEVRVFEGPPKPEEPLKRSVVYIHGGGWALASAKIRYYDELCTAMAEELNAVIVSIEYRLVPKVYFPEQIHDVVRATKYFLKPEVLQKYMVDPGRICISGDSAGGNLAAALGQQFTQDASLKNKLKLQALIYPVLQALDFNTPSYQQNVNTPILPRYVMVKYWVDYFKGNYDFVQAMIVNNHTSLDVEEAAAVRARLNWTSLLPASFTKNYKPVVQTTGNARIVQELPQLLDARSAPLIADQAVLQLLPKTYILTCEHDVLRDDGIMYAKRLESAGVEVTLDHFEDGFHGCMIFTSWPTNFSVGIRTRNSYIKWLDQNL
Description: Gel-based competitive ABPP in living PC3 cells. It is filed as cell-based. The conditions noted are these: for IC50: read-out: IC50 for KIAA1363.

Assay [6] addresses T6, KIAA1363 (2-acetyl MAGE hydrolase activity) (Homo sapiens, UniProt Q6PIU2).
T6 sequence (Q6PIU2 1-408): T5 sequence (Q6PIU2 1-408)
Description: 2-Acetyl MAGE hydrolytic activity assay in prostate cancer cells. The assay is classed as cell-based. The conditions noted are these: 1 μM, 48 h.

The test system of another assay is PC3 tumor xenograft. Briefly: PC3 tumor xenograft growth in SCID mice. It is filed as in vivo, mouse. The conditions noted are these: 80 mg/kg, oral gavage, one dose per day, versus vehicle. A digest of the protocol: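 PC3 cells were washed, trypsinised, resuspended serum-free at 2.0 × 10^4 cells/μL, and 100 μL was injected into the flank of C.B17 SCID mice. Dosing was once daily by oral gavage in PEG300 (4 μL/g) or vehicle, starting immediately after injection. Tumours were measured with calipers every 3 days and excised 4 hr after the final dose on day 33 for ABPP.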

The test system of assay [7] is other mouse brain serine hydrolases. Briefly: Gel-based competitive ABPP, other serine hydrolases of mouse brain proteome. It is filed as biochemical.
The test system of another assay is LNCaP cells. Briefly: Cell survival assay in LNCaP cells. The conditions noted are these: which express low levels of KIAA1363. The assay is classed as cell-based, human.
Assay [8] concerns the target T5, KIAA1363. Briefly: Gel-based competitive ABPP in PC3 cell proteomes. It is filed as biochemical. To be noted: read-out: IC50 for human KIAA1363, in vitro treatment.
Assay [9] concerns serine hydrolase activities detected in PC3 cells. Description: Competitive ABPP-MudPIT of PC3 cells treated in situ. It is filed as cell-based, human. To be noted: 1 μM in situ, ~30 serine hydrolase activities.

“Also recorded” adds a separate entry of the source. Some results are limits rather than exact numbers.

In general, IC50 refers to the concentration at which inhibition is half-maximal.

AChE, sequence (P21836 32-614): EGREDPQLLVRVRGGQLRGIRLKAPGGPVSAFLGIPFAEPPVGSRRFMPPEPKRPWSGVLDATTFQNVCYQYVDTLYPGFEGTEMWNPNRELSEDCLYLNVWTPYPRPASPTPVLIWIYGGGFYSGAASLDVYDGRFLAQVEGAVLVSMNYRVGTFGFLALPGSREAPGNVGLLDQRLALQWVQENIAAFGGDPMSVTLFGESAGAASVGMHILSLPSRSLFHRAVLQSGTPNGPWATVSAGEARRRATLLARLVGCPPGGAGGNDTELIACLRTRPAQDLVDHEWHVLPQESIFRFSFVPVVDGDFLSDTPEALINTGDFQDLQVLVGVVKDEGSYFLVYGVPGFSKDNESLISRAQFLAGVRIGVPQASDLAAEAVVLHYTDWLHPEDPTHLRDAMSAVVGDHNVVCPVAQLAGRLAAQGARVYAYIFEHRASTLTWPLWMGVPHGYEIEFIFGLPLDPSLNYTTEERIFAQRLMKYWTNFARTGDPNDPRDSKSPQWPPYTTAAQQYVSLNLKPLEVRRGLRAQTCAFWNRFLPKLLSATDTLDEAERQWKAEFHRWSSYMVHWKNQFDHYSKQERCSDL
serine hydrolase activities detected in the brain proteome, sequence (P21836 32-614): as above

For `CC1(C)Cc2cccc(OC(=O)NCc3ccc(F)cc3)c2O1` [WWL38], the IC50 at mouse brain KIAA1363 is roughly 200 nM. At AChE, the “cross-reactivity with AChE” value is recorded as “cross-reactivity”. For the same compound, the “selectivity for KIAA1363 compared to FAAH” value at FAAH is reported as “good selectivity”. The “cross-reactivity with HSL” value on HSL is “cross-reactivity”.

Consider `COc1ccc(CNC(=O)Oc2cccc3c2OC(C)(C)C3)cc1` [JW148], for which the IC50 at mouse brain KIAA1363 was roughly 200 nM. Besides, on AChE, the “cross-reactivity with AChE” value is “cross-reactivity” and the IC50 is 1000 nM. In addition, on FAAH, the “selectivity for KIAA1363 compared to FAAH” value was “good selectivity”. In addition, the “survival in serum-free media” value in the assay with PC3 cells [1] was “also observed”. Further, the “cross-reactivity with HSL” value at HSL was “cross-reactivity”. The MAGE lipids entry in the assay with MAGE lipids is “reductions”. In addition, the migration result in the assay with PC3 cells [2] is reported as “also observed”. The invasion result in the assay on PC3 cells [3] is on record as “also observed”.

As for `CCCCOC[C@H]1CCCC[C@H]1COCCNC(=O)Oc1ccccc1F` [AS115, reference compound], the “survival in serum-free media” value in the assay with PC3 cells [1] is listed as “also observed”. Besides, the MAGE lipids entry in the assay on MAGE lipids was “reductions”. In addition, the invasion entry in the assay with PC3 cells [3] is reported as “also observed”.

Turning to `CC(C)c1ccccc1OC(=O)NCCc1ccc2ccccc2c1` [JW480], the “cross-reactivity with AChE by competitive ABPP-MudPIT” value in assay [4] is “negligible cross-reactivity”. Also, at AChE, the “cross-reactivity with AChE” value is listed as “negligible cross-reactivity”. The IC50 on AChE is greater than 100000 nM; at KIAA1363 [5] (PC3 cells, in situ), 6 nM; on KIAA1363 [5] (living PC3 cells, in situ treatment, presence or absence of 10% fetal calf serum), 6 to 12 nM; at KIAA1363 [8], 12 nM. In the assay with PC3 cells [1], the “survival in serum-free media” value is given as “reductions; also recorded: reduced”. The “time of full inhibition of KIAA1363 in mice” value at brain KIAA1363 (following a single administration, orally active) was “at least 24 hrs”. Moreover, the “inhibition of brain KIAA1363” value is “complete inhibition” at brain KIAA1363 (mice, 5 mg/kg i.p.) and “complete inhibition” on brain KIAA1363 (mice, 20 mg/kg oral). Also, the “time inhibition of KIAA1363 was maintained in vivo” value at brain KIAA1363 (mice, single administration, 20 mg/kg, oral) is on record as “up to 24 hr”. Further, the “time in situ inhibition of KIAA1363 was maintained” value at KIAA1363 [5] (1 μM, in situ) was “at least 48 hr”. Moreover, the “2-acetyl MAGE hydrolase activity” value in assay [6] (DU145 cells) and in assay [6] (PC3 cells) was “completely blocked; also recorded: ablates” each time. Besides, the “cross-reactivity with HSL” value at HSL is on record as “negligible cross-reactivity”. For the same compound, the MAGE lipid levels entry in the assay on MAGE lipids (DU145 cells) and in the assay on MAGE lipids (PC3 cells) was “significant reductions; also recorded: significantly reduces” each time. The PC3 tumor growth result in the assay on PC3 tumor xenograft is given as “significantly impaired; also recorded: significantly reduces”. In assay [7], the “cross-reactivity with other mouse brain serine hydrolases” value is “negligible cross-reactivity”. Further, in the assay with LNCaP cells, the “survival in LNCaP cells” value was “did not affect”. Also, in the assay with PC3 cells [2], the migration entry is “reductions; also recorded: reduced”. The invasion result with PC3 cells [3] is reported as “reductions; also recorded: reduced”. In addition, the “off-target activity across serine hydrolases by ABPP-MudPIT” value in assay [9] is “no off-target activity; also recorded: only KIAA1363 was inhibited”.
